Measurements published in PubChem BioAssay.
Inconclusive results are not listed.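 Rule for the calls, unless noted: active = cell viability at or below a set limit in both duplicate runs, the limit being the all-compound median minus 4 SD (cut at about 23% in these data, passing the limit was not always enough); inconclusive = no clear call, values can overlap the other calls; inactive = the rest.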

Legend:
[1] = S. cerevisiae growth inhibition in permissive medium (OD615), pilot counter-assay for S. cerevisiae lifespan shortening project, permissive growth control (AID 705;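 active = growth inhibition above 25% in both replicates, a cutoff set 3 SD above the mean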); conditions: OD615, 24 h, at 10 µM, stronger effect = higher value
Procedure, shortened: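 System: Engineered DeaD yeast | Buffer or medium: SC raffinose/galactose permissive medium | Incubation: Cells pre-grown 4 h, then 24 h compound exposure, 30 °C humidified | Measured by: Absorbance (optical density) at 615 nm | Read-out: Reduction in yeast growth (OD615)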

[2] = S. cerevisiae growth inhibition in restrictive medium, OD615, pilot screen, restrictive growth control, yeast lifespan reduction project (AID 706;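 active = growth inhibition above a set limit, 3 SD over mean compound inhibition, in both replicates, cut at about 43% in these data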;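 note: modified DeaD lifespan yeast strain shifted to restrictive glucose medium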); conditions: OD615, 48 h, at 10 µM, stronger effect = higher value
Procedure, shortened: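 Material: modified S. cerevisiae; Medium: glucose-based CSMM-D restrictive medium; Compound dosing: one concentration, 10 µM final, 0.25% DMSO; Incubation: 48 h compound exposure at 30 °C; Measured by: OD615.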

[3] = doxorubicin toxicity protection in MRP-1 cells – H69AR cells, CellTiter-Glo, duplicate, MRP-1 activator project, pilot screen (AID 807;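 active = viability increase at or above a cutoff of the median across tested compounds plus 3 SD, cut at about 8.5% in these data, passing the limit was not always enough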;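 note: compound pretreatment 18-22 h then 72 h combined with doxorubicin; 0% = doxorubicin alone and 100% = vehicle without doxorubicin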); conditions: H69AR viability with doxorubicin, CellTiter-Glo luminescence; at 10 µM; stronger effect = higher value
[4] = viability of HCT116 without oncogenic beta-catenin – human colon tumor cells, pilot screen (AID 823); conditions: HCT116 beta-catenin knockout viability, CellTiter-Glo, 60 h; at 10 µM; stronger effect = lower value;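 note: 0% = wells killed by 20 µM Hyamine and 100% = untreated DMSO cell wells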
[5] = viability of PTEN-null HCT116 cells – cell-based, HCT116 clonal line, CellTiter-Glo, pilot screen (AID 824;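 active = viability at or below 27.92% in each of two runs, the all-compound median minus 4 SD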;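 note: 0% = 20 µM Hyamine control and 100% = vehicle cell control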); conditions: HCT116 PTEN-deleted viability, 60 h, at 10 µM, stronger effect = lower value
[6] = RAM pathway blockade in budding yeast – dse1pr::URA3 reporter, 5-FOA selection, pilot screen (AID 869;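 active = inhibition over a set limit, the all-compound mean plus 3 SD, in both replicate runs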;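 note: 0% = DMSO wells with no growth and 100% = 10 µM 1-NA-PP1 with full growth; RAM network block rescues cells from 5-FOA so hits raise OD615 growth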); conditions: S. cerevisiae dse1pr::URA3 5-FOA growth, OD615, 2 d; at 10 µM; stronger effect = higher value; strain carries analog-sensitive mutant Cbk1 kinase
[7] = RAM signaling pathway blockade in yeast – S. cerevisiae, Pdr1DBD-CYC8 efflux-inhibited sensitized strain, primary screen (AID 1298;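 active = RAM network inhibition above 8.4% in each of two replicates, 3 SD over the compound average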;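 note: 0% = DMSO untreated cells without growth and 100% = 10 µM 1-NA-PP1 full growth; higher means more yeast growth rescued from 5-FOA killing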); conditions: S. cerevisiae cbk1-as DSE1-URA3 strain, 5-FOA growth OD615, 2 d; at 50 µM; stronger effect = higher value

CC(=O)NC(O)C(=O)c1ccccc1 (stereo unspecified)
inactive: growth inhibition [1] 5.71% | growth inhibition [2] 3.38% | viability increase [3] -2.24% | viability [4] 97% | viability [5] 89.6% | inhibition [6] -0.095% | RAM network inhibition [7] 3.35%

CCN1CCN(CCNC(=O)C2CCN(Cc3nc(-c4ccc(Cl)cc4)oc3C)CC2)CC1
inactive: growth inhibition [1] -6.21% | growth inhibition [2] -7.59% | viability increase [3] -3.29% | viability [4] 62.3% | viability [5] 70.1% | inhibition [6] 1.29% | RAM network inhibition [7] 3.67%

CN(CCNC(=O)C1CC(=O)N(C2CCCC2)C1)Cc1ccccc1 (stereo unspecified)
inactive: growth inhibition [1] -2.86% | growth inhibition [2] 0.485% | viability increase [3] -0.98% | viability [4] 98.6% | viability [5] 98.3% | inhibition [6] 0.74% | RAM network inhibition [7] 0.52%

Cn1c(=O)n(C)c2cc(CN3C(=O)OC(C)(C)C3(C)O)ccc21 (stereo unspecified)
inactive: growth inhibition [1] 2.22% | growth inhibition [2] 0.365% | viability increase [3] -1.11% | viability [4] 105% | viability [5] 95.2% | inhibition [6] 0.09% | RAM network inhibition [7] 4.45%

CC(=Nc1ccc(C)c(C)c1)C1=C(O)CSC1=O
inactive: growth inhibition [1] 1.08% | growth inhibition [2] -8.17% | viability increase [3] -2.54% | viability [4] 98.1% | viability [5] 90.3% | inhibition [6] 1.67% | RAM network inhibition [7] 4.33%

COc1ccccc1CNC(=O)C1CCN(S(=O)(=O)c2cccc3cccnc23)CC1
inactive: growth inhibition [1] 5.11% | growth inhibition [2] 0.02% | viability increase [3] -1.41% | viability [4] 108% | viability [5] 97.2% | inhibition [6] -0.9% | RAM network inhibition [7] -0.93%

Nc1ccc(Nc2ccccc2)c(Cl)c1
inactive: growth inhibition [1] -1.62% | growth inhibition [2] 19% | viability increase [3] -7.58% | viability [4] 94.7% | viability [5] 97.8% | inhibition [6] 2.79% | RAM network inhibition [7] 4.55%

Cc1nc2sc(C(c3ccccc3)N3CCN(CCO)CC3)c(O)n2n1 (stereo unspecified)
inactive: growth inhibition [1] -5.65% | growth inhibition [2] -2.6% | viability increase [3] -1.6% | viability [4] 106% | viability [5] 98.6% | inhibition [6] 1.32% | RAM network inhibition [7] 4.51%

Cc1cc(C)c(S(=O)(=O)Nc2ccc(O)cc2)c(C)c1
inactive: growth inhibition [1] -9% | growth inhibition [2] 3.16% | viability increase [3] -1.56% | viability [4] 91.6% | viability [5] 89.2% | inhibition [6] 1.2% | RAM network inhibition [7] 2.25%

CCOc1ccc(NC2c3ccccc3C(=O)N2c2ccc(Cl)cn2)cc1 (stereo unspecified)
inactive: growth inhibition [1] -14% | growth inhibition [2] -15.6% | viability increase [3] -1.1% | viability [4] 94.2% | viability [5] 94.6% | inhibition [6] 3.93% | RAM network inhibition [7] 3.42%

O=C(NCCCN1CCC(Cc2ccccc2)CC1)C1CC(=O)N(C2CCCC2)C1 (stereo unspecified)
inactive: growth inhibition [1] 1.72% | growth inhibition [2] -13.9% | viability increase [3] -2.03% | viability [4] 88.5% | viability [5] 83.7% | inhibition [6] -0.05% | RAM network inhibition [7] 2.13%

CCc1c(C)sc(NC(=O)c2cc(C)no2)c1C#N
inactive: growth inhibition [1] 1.33% | growth inhibition [2] 8.59% | viability increase [3] -0.5% | viability [4] 99% | viability [5] 93.4% | inhibition [6] 1.31% | RAM network inhibition [7] 6.13%

CCCOC(=O)C1=C(C)NC2=C(C(=O)C(C(=O)OC)C(C)C2)C1c1ccc(N(CC)CC)cc1 (stereo unspecified)
inactive: growth inhibition [1] -10.6% | growth inhibition [2] -19.6% | viability increase [3] -3.23% | viability [4] 65.7% | viability [5] 56.8% | inhibition [6] 1.56% | RAM network inhibition [7] 1.46%

CC(=O)Nc1ccc(OCC=C(Cl)Cl)cc1
inactive: growth inhibition [1] 2.81% | growth inhibition [2] 5.66% | viability increase [3] 1.02% | viability [4] 97.2% | viability [5] 102% | inhibition [6] 0.805% | RAM network inhibition [7] 1.16%

CCn1c(CNC(=O)c2cccc(C)c2)nc2ccccc21
inactive: growth inhibition [1] -6.91% | growth inhibition [2] -5.74% | viability increase [3] -0.3% | viability [4] 99.6% | viability [5] 97.2% | inhibition [6] 2.5% | RAM network inhibition [7] 5%

Cc1cc(C(=O)NCc2ccco2)cs1
inactive: growth inhibition [1] -6.77% | growth inhibition [2] -6.79% | viability increase [3] -2.37% | viability [4] 106% | viability [5] 99.9% | inhibition [6] 2.28% | RAM network inhibition [7] -0.32%

COc1cc(/C=N/n2cnnc2)ccc1OC(=O)c1ccncc1
inactive: growth inhibition [1] -13.9% | growth inhibition [2] -15.2% | viability increase [3] -2.23% | viability [4] 92.9% | viability [5] 99.1% | inhibition [6] 1.43% | RAM network inhibition [7] 1.08%

CN(CC(CC(=O)Nc1nncs1)c1ccccc1)S(=O)(=O)c1ccccc1 (stereo unspecified)
inactive: growth inhibition [1] -13.9% | growth inhibition [2] -11.4% | viability increase [3] -1.16% | viability [4] 96.2% | viability [5] 81.2% | inhibition [6] 1.82% | RAM network inhibition [7] 3.38%

CCN(CC)CC(=O)Nc1cc(C)c2c(=O)oc3ccccc3c2n1
inactive: growth inhibition [1] -15.1% | growth inhibition [2] -19.2% | viability increase [3] -3.1% | viability [4] 96.1% | viability [5] 91.6% | inhibition [6] 1.04% | RAM network inhibition [7] 6.81%

O=C(O)c1n[nH]c2ccccc12
inactive: growth inhibition [1] -1.77% | growth inhibition [2] -21.2% | viability increase [3] -2.36% | viability [4] 99.2% | viability [5] 95.6% | inhibition [6] 0.89% | RAM network inhibition [7] 0.16%

CCOC(=O)N1CCN(S(=O)(=O)c2cccc3nonc23)CC1
inactive: growth inhibition [1] -9.77% | growth inhibition [2] -27.6% | viability increase [3] -1.56% | viability [4] 90.5% | viability [5] 92.2% | inhibition [6] 1.68% | RAM network inhibition [7] 5.47%

CC1(C)CCCC2=C1CC1C(=O)N(O)C(=O)C1C2 (stereo unspecified)
inactive: growth inhibition [1] -8.79% | growth inhibition [2] -12.1% | viability increase [3] -1.21% | viability [4] 102% | viability [5] 87.8% | inhibition [6] 1.96% | RAM network inhibition [7] 1.62%

COc1ccc(OC)c(C2=Nn3c(nnc3-c3ccncc3)SC2)c1
inactive: growth inhibition [1] 0.735% | growth inhibition [2] 11.2% | viability increase [3] -2.51% | viability [4] 78.1% | viability [5] 71.1% | inhibition [6] 0.84% | RAM network inhibition [7] 5.82%

O=C1NC(c2ccco2)Nc2sc3c(c21)CCN(Cc1ccccc1)C3 (stereo unspecified)
inactive: growth inhibition [1] 4.68% | growth inhibition [2] 17.8% | viability increase [3] -3.01% | viability [4] 103% | viability [5] 94% | inhibition [6] 1.84% | RAM network inhibition [7] 3.69%

OCCOCCNc1ncnc2nc[nH]c12
inactive: growth inhibition [1] -8.26% | growth inhibition [2] -0.86% | viability increase [3] -0.43% | viability [4] 106% | viability [5] 101% | inhibition [6] 1.8% | RAM network inhibition [7] -0.28%

CCOC(=O)c1sc(NC(=O)c2ccc(Cl)s2)cc1C
inactive: growth inhibition [1] -0.47% | growth inhibition [2] -4.72% | viability increase [3] 0.81% | viability [4] 105% | viability [5] 94.9% | inhibition [6] 2.33% | RAM network inhibition [7] 5.22%

Cn1cccc1Cc1nnc(SCC(=O)Nc2ccc3c(c2)OCO3)n1-c1ccc(F)cc1
inactive: growth inhibition [1] 8.39% | growth inhibition [2] 14.1% | viability increase [3] -1.95% | viability [4] 90.4% | viability [5] 91.3% | inhibition [6] 1.56% | RAM network inhibition [7] 8.29%

O=C(CCN1CCN(CCO)CC1)Nc1ccc(F)c(F)c1
inactive: growth inhibition [1] -1.65% | growth inhibition [2] -3.58% | viability increase [3] -2.29% | viability [4] 104% | viability [5] 101% | inhibition [6] 0.265% | RAM network inhibition [7] 2.01%

CC(=O)C1=C(C)N=c2s/c(=C/c3ccc4c(c3)OCO4)c(=O)n2C1c1ccc(N(C)C)cc1 (stereo unspecified)
inactive: growth inhibition [1] -9.92% | growth inhibition [2] -9.9% | viability increase [3] -1.24% | viability [4] 93.2% | viability [5] 89.5% | inhibition [6] 1.13% | RAM network inhibition [7] 4.19%

CCCS(=O)(=O)N1CCn2c(nc3ccccc32)C1
inactive: growth inhibition [1] 0.585% | growth inhibition [2] -2.62% | viability increase [3] -0.37% | viability [4] 106% | viability [5] 102% | inhibition [6] 2.19% | RAM network inhibition [7] 2.93%

COc1ccc(S(=O)(=O)NCc2cn3c(C)csc3n2)cc1F
inactive: growth inhibition [1] -21% | growth inhibition [2] -8.7% | viability increase [3] 0.05% | viability [4] 94.1% | viability [5] 93.3% | inhibition [6] 0.86% | RAM network inhibition [7] -0.48%

COc1ccccc1S(=O)(=O)Cc1ccc(C(=O)NCCN(C)C)o1
inactive: growth inhibition [1] -6.73% | growth inhibition [2] 5% | viability increase [3] -0.73% | viability [4] 106% | viability [5] 98.2% | inhibition [6] 1.9% | RAM network inhibition [7] 0.1%

Cc1cc(C(=O)N2CCN(S(C)(=O)=O)CC2)cs1
inactive: growth inhibition [1] -7.07% | growth inhibition [2] -12.8% | viability increase [3] -1.25% | viability [4] 94.5% | viability [5] 88.9% | inhibition [6] 1.6% | RAM network inhibition [7] -0.04%
